From ChEMBL document CHEMBL3132758, “Synthesis, Activity and Structure-Activity Relationship of Noroviral Protease Inhibitors” (Medchemcomm, 2013)
Activity calls are given as the source filed them. The rule behind the calls is not given here. Non-standard residues stand in square brackets, D forms with d. Residues, ends and D or L forms follow the SMILES beside them. *: point of attachment. Pyrrolidide = C1CCN(*)C1; Cbz = O=C(OCc1ccccc1)*; Dap = NC[C@H](N)C(=O)O

What was measured:
[1] = (§1) Inhibition of Norwalk virus recombinant His6-tagged protease using EDANS-EPDFHLQGPEDLAK-Dabcyl as substrate preincubated for 45 mins followed by substrate addition measured every 1 min for 30 mins by FRET analysis
Procedure, shortened: (§2)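 Protease purified on Ni-NTA, used at 0.5 μM final. Preincubated with inhibitor (0, 0.05, 0.2, 1, 5, 20, 100, 150 μM) in 50 mM NaH2PO4 pH 8, 50 mM NaCl, 5 mM TCEP, room temperature. Substrate added to 30 μM final. Fluorescence read at ex 360/em 460 nm at 37 °C. Ki derived from initial velocities by Morrison tight-binding fit.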

Norwalk virus = assay: as §1; procedure, shortened: as §2
[2] = Selectivity ratio of Ki for Houston virus recombinant His6-tagged protease to Ki for Norwalk virus recombinant His6-tagged protease
[3] = Inhibition of Houston virus recombinant His6-tagged protease using EDANS-EPDFHLQGPEDLAK-Dabcyl as substrate preincubated for 45 mins followed by substrate addition measured every 1 min for 30 mins by FRET analysis; set-up: species or system genotype 2; procedure, shortened: as §2

SMILES	Ki [1] [µM]	inhibition (Norwalk virus)	Ratio Ki [2]	Ki [3] [µM]
CC(C)C[C@H](NC(=O)OCc1ccccc1)C(=O)N[C@@H](Cc1ccccc1)C(=O)N[C@H](C=O)CCC(=O)N1CCCC1 (Cbz-Leu-Phe-Glu(Pyrrolidide)-aldehyde)	0.075			
CN(C)C(=O)CC[C@@H](C=O)NC(=O)[C@H](Cc1ccccc1)NC(=O)[C@H](CC(N)=O)NC(=O)OCc1ccccc1 (Cbz-Asn-Phe-Glu(NMe2)-aldehyde)	1.6			
CC(C)[C@H](NC(=O)OCc1ccccc1)C(=O)N1CCC[C@H]1C(=O)N[C@H](C=O)CCC(=O)N(C)C (Cbz-Val-Pro-Glu(NMe2)-aldehyde)	8.2			
CNC(=O)CC[C@@H](C=O)NC(=O)[C@H](Cc1ccccc1)NC(=O)[C@H](CC(C)C)NC(=O)OCc1ccccc1 (Cbz-Leu-Phe-Glu(NHMe)-aldehyde)	5.1			
CCOC(=O)/C=C/[C@H](CCC(N)=O)NC(=O)[C@H](Cc1ccccc1)NC(=O)[C@H](CC(C)C)NC(=O)OCc1ccccc1		inactive		
CCOC(=O)/C=C/[C@H](CNC(C)=O)NC(=O)[C@H](Cc1ccccc1)NC(=O)[C@H](CC(C)C)NC(=O)OCc1ccccc1		inactive		
CC(C)C[C@H](NC(=O)OCc1ccccc1)C(=O)N1CCC[C@H]1C(=O)N[C@H](C=O)CCC(=O)N(C)C (Cbz-Leu-Pro-Glu(NMe2)-aldehyde)	46			
CC(C)C[C@H](NC(=O)[C@H](CCC(N)=O)NC(=O)OCc1ccccc1)C(=O)N[C@H](C=O)CCC(=O)N(C)C (Cbz-Gln-Leu-Glu(NMe2)-aldehyde)	0.31		10	4.3
CC(C)C[C@H](NC(=O)OCc1ccccc1)C(=O)N[C@@H](Cc1ccccc1)C(=O)N[C@H](C=O)CCC(=O)N(C)C (Cbz-Leu-Phe-Glu(NMe2)-aldehyde)	0.12		60	7.5
CC(=O)N[C@@H](CC(C)C)C(=O)N[C@@H](Cc1ccccc1)C(=O)N[C@H](C=O)CCC(=O)N(C)C (Ac-Leu-Phe-Glu(NMe2)-aldehyde)	39			
CC(C)C[C@H](NC(=O)OCc1ccccc1)C(=O)N[C@@H](Cc1ccccc1)C(=O)N[C@H](C=O)CCC(=O)NC1CC1	1.4			
CC(=O)[C@H](CCC(=O)N(C)C)NC(=O)[C@H](Cc1ccccc1)NC(=O)[C@H](CC(C)C)NC(=O)OCc1ccccc1	150			
CC(C)C[C@H](NC(=O)[C@H](C)NC(=O)OCc1ccccc1)C(=O)N[C@H](C=O)CCC(=O)N(C)C (Cbz-Ala-Leu-Glu(NMe2)-aldehyde)	0.59		10	4.6
CC(=O)NC[C@@H](C=O)NC(=O)[C@H](Cc1ccccc1)NC(=O)[C@H](CC(C)C)NC(=O)OCc1ccccc1 (Cbz-Leu-Phe-[Dap](Ac)-aldehyde)	1.5		10	14
CCOC(=O)/C=C/[C@H](CCC(=O)N(C)C)NC(=O)[C@H](Cc1ccccc1)NC(=O)[C@H](CC(C)C)NC(=O)OCc1ccccc1		inactive		
CC(C)C[C@H](NC(=O)[C@H](Cc1c[nH]cn1)NC(=O)OCc1ccccc1)C(=O)N[C@H](C=O)CCC(=O)N(C)C (Cbz-His-Leu-Glu(NMe2)-aldehyde)	1.9			
